Measured values: ChEMBL document CHEMBL3286366, “Identification of malic enzyme mutants depending on 1,2,3-triazole moiety-containing nicotinamide adenine dinucleotide analogs” (Bioorg Med Chem Lett, 2014)

How the values were obtained:
Escherichia coli K-12 [1] = test: Activity of purified recombinant Escherichia coli K-12 malic enzyme L310K/L404S mutant at 0.2 mM by Lineweaver-Burk plot method in presence of L-malate MnCl2
Escherichia coli K-12 [2] = test: Ratio of Kcat to Km for purified recombinant Escherichia coli K-12 malic enzyme L310K/L404S mutant at 0.2 mM by Lineweaver-Burk plot method in presence of L-malate MnCl2
Escherichia coli K-12 [3] = test: Activity of purified recombinant Escherichia coli K-12 malic enzyme L310R/Q401I mutant at 0.2 mM by UV-vis spectrophotometry in presence of L-malate MnCl2
How it was run: (§1)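 Screening of malic enzyme mutants with 1,2,3-triazole-containing NAD analogs as cofactor. Each analog was present at 0.2 mM, and the read-out was specific activity.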

Escherichia coli K-12 [4] = test: Activity of purified recombinant Escherichia coli K-12 malic enzyme L310R/L404N mutant at 0.2 mM by UV-vis spectrophotometry in presence of L-malate MnCl2; how it was run: as §1
Escherichia coli K-12 [5] = test: Activity of purified recombinant Escherichia coli K-12 malic enzyme L310R/Q401S mutant at 0.2 mM by UV-vis spectrophotometry in presence of L-malate MnCl2; how it was run: as §1
Escherichia coli K-12 [6] = test: Activity of purified recombinant Escherichia coli K-12 malic enzyme L310K/Q401R mutant at 0.2 mM by UV-vis spectrophotometry in presence of L-malate MnCl2; how it was run: as §1
Escherichia coli K-12 [7] = test: Activity of purified recombinant Escherichia coli K-12 malic enzyme L310K/L404S mutant at 0.2 mM by UV-vis spectrophotometry in presence of L-malate MnCl2; how it was run: as §1
Escherichia coli K-12 [8] = test: Activity of purified recombinant Escherichia coli K-12 malic enzyme L310R/L404C mutant at 0.2 mM by UV-vis spectrophotometry in presence of L-malate MnCl2; how it was run: as §1
Escherichia coli K-12 [9] = test: Activity of purified recombinant Escherichia coli K-12 malic enzyme L310R/Q401N mutant at 0.2 mM by UV-vis spectrophotometry in presence of L-malate MnCl2; how it was run: as §1
Escherichia coli K-12 [10] = test: Activity of purified recombinant Escherichia coli K-12 malic enzyme L310R/Q401V mutant at 0.2 mM by UV-vis spectrophotometry in presence of L-malate MnCl2; how it was run: as §1
[11] = compound: NC(=O)c1ccc[n+]([C@@H]2O[C@H](COP(=O)([O-])OP(=O)(O)OC[C@@H]3O[C@H](n4cc(-c5ccccc5)nn4)[C@@H](O)[C@H]3O)[C@@H](O)[C@H]2O)c1; test: (§2) Activity of purified recombinant Escherichia coli K-12 malic enzyme at 0.2 mM by Lineweaver-Burk plot method in presence of L-malate MnCl2
[12] = compound: Cc1ccccc1-c1cn([C@H]2O[C@@H](COP(=O)(O)OP(=O)([O-])OC[C@H]3O[C@@H]([n+]4cccc(C(N)=O)c4)[C@H](O)[C@@H]3O)[C@H](O)[C@@H]2O)nn1; test: as §2
[13] = compound: NC(=O)c1ccc[n+]([C@@H]2O[C@H](COP(=O)([O-])OP(=O)(O)OC[C@@H]3O[C@H](n4cnc5c(N)ncnc54)[C@@H](O)[C@H]3O)[C@@H](O)[C@H]2O)c1; test: as §2
[14] = compound: NC(=O)c1ccc[n+]([C@@H]2O[C@H](COP(=O)([O-])OP(=O)(O)OC[C@@H]3O[C@H](n4cc(-c5cccc6ccccc56)nn4)[C@@H](O)[C@H]3O)[C@@H](O)[C@H]2O)c1; test: as §2
[15] = compound: NC(=O)c1ccc[n+]([C@@H]2O[C@H](COP(=O)([O-])OP(=O)(O)OC[C@@H]3O[C@H](n4cc(-c5ccccc5)nn4)[C@@H](O)[C@H]3O)[C@@H](O)[C@H]2O)c1; test: (§3) Ratio of Kcat to Km for purified recombinant Escherichia coli K-12 malic enzyme at 0.2 mM by Lineweaver-Burk plot method in presence of L-malate MnCl2
[16] = compound: Cc1ccccc1-c1cn([C@H]2O[C@@H](COP(=O)(O)OP(=O)([O-])OC[C@H]3O[C@@H]([n+]4cccc(C(N)=O)c4)[C@H](O)[C@@H]3O)[C@H](O)[C@@H]2O)nn1; test: as §3
[17] = compound: NC(=O)c1ccc[n+]([C@@H]2O[C@H](COP(=O)([O-])OP(=O)(O)OC[C@@H]3O[C@H](n4cnc5c(N)ncnc54)[C@@H](O)[C@H]3O)[C@@H](O)[C@H]2O)c1; test: as §3
[18] = compound: NC(=O)c1ccc[n+]([C@@H]2O[C@H](COP(=O)([O-])OP(=O)(O)OC[C@@H]3O[C@H](n4cc(-c5cccc6ccccc56)nn4)[C@@H](O)[C@H]3O)[C@@H](O)[C@H]2O)c1; test: as §3

`NC(=O)c1ccc[n+]([C@@H]2O[C@H](COP(=O)([O-])OP(=O)(O)OC[C@@H]3O[C@H](n4cnc5c(N)ncnc54)[C@@H](O)[C@H]3O)[C@@H](O)[C@H]2O)c1` showed a Km (Escherichia coli K-12 [1]) of 4100 µM, a kcat (Escherichia coli K-12 [1]) of 33.7 s⁻¹ and a kcat/Km (Escherichia coli K-12 [2]) of 8200 M⁻¹ s⁻¹.

For `COc1ccc(-c2cn([C@H]3O[C@@H](COP(=O)(O)OP(=O)([O-])OC[C@H]4O[C@@H]([n+]5cccc(C(N)=O)c5)[C@H](O)[C@@H]4O)[C@H](O)[C@@H]3O)nn2)cc1`, the Activity (Escherichia coli K-12 [3]) was 0.98 U/mg, the Activity (Escherichia coli K-12 [4]) was 0.51 U/mg and the Activity (Escherichia coli K-12 [5]) was 0.43 U/mg. The Activity (Escherichia coli K-12 [6]) was 4.3 U/mg, the Activity (Escherichia coli K-12 [7]) was 1.6 U/mg and the Activity (Escherichia coli K-12 [8]) was 0.51 U/mg. It also gave an Activity (Escherichia coli K-12 [9]) of 0.43 U/mg.

In the case of `NC(=O)c1ccc[n+]([C@@H]2O[C@H](COP(=O)([O-])OP(=O)(O)OC[C@@H]3O[C@H](n4cc(-c5ccccc5)nn4)[C@@H](O)[C@H]3O)[C@@H](O)[C@H]2O)c1`, the Km (Escherichia coli K-12 [1]) is reported as 2500 µM, the kcat (Escherichia coli K-12 [1]) is reported as 16.4 s⁻¹ and the kcat/Km (Escherichia coli K-12 [2]) is reported as 6700 M⁻¹ s⁻¹.

Work on `NC(=O)c1ccc[n+]([C@@H]2O[C@H](COP(=O)([O-])OP(=O)(O)OC[C@@H]3O[C@H](n4cc(C(=O)O)nn4)[C@@H](O)[C@H]3O)[C@@H](O)[C@H]2O)c1` yielded an Activity (Escherichia coli K-12 [6]) of 2.1 U/mg and an Activity (Escherichia coli K-12 [7]) of 0.17 U/mg.

Work on `Cc1ccccc1-c1cn([C@H]2O[C@@H](COP(=O)(O)OP(=O)([O-])OC[C@H]3O[C@@H]([n+]4cccc(C(N)=O)c4)[C@H](O)[C@@H]3O)[C@H](O)[C@@H]2O)nn1` yielded a Km (Escherichia coli K-12 [1]) of 1100 µM, a kcat (Escherichia coli K-12 [1]) of 86.7 s⁻¹ and a kcat/Km (Escherichia coli K-12 [2]) of 78800 M⁻¹ s⁻¹.

`NC(=O)c1ccc[n+]([C@@H]2O[C@H](COP(=O)([O-])OP(=O)(O)OC[C@@H]3O[C@H](n4cc(-c5cccc6ccccc56)nn4)[C@@H](O)[C@H]3O)[C@@H](O)[C@H]2O)c1` was tested, and the Activity (Escherichia coli K-12 [4]) was 0.47 U/mg, the Activity (Escherichia coli K-12 [10]) was 0.53 U/mg and the Activity (Escherichia coli K-12 [6]) was 2.3 U/mg. For the same molecule, the Activity (Escherichia coli K-12 [7]) was 10.5 U/mg, the Km (Escherichia coli K-12 [1]) was 1000 µM and the kcat (Escherichia coli K-12 [1]) was 68.6 s⁻¹. It also gave a kcat/Km (Escherichia coli K-12 [2]) of 68600 M⁻¹ s⁻¹, an Activity (Escherichia coli K-12 [8]) of 0.36 U/mg and an Activity (Escherichia coli K-12 [9]) of 0.32 U/mg.

B1: NAD-dependent malic enzyme (Escherichia coli (strain K12)), P26616 (protein)
chain: MEPKTKKQRSLYIPYAGPVLLEFPLLNKGSAFSMEERRNFNLLGLLPEVVETIEEQAERAWIQYQGFKTEIDKHIYLRNIQDTNETLFYRLVNNHLDEMMPVIYTPTVGAACERFSEIYRRSRGVFISYQNRHNMDDILQNVPNHNIKVIVVTDGERILGLGDQGIGGMGIPIGKLSLYTACGGISPAYTLPVVLDVGTNNQQLLNDPLYMGWRNPRITDDEYYEFVDEFIQAVKQRWPDVLLQFEDFAQKNAMPLLNRYRNEICSFNDDIQGTAAVTVGTLIAASRAAGGQLSEKKIVFLGAGSAGCGIAEMIISQTQREGLSEEAARQKVFMVDRFGLLTDKMPNLLPFQTKLVQKRENLSDWDTDSDVLSLLDVVRNVKPDILIGVSGQTGLFTEEIIREMHKHCPRPIVMPLSNPTSRVEATPQDIIAWTEGNALVATGSPFNPVVWKDKIYPIAQCNNAFIFPGIGLGVIASGASRITDEMLMSASETLAQYSPLVLNGEGMVLPELKDIQKVSRAIAFAVGKMAQQQGVAVKTSAEALQQAIDDNFWQAEYRDYRRTSI
B1 gave a Km [11] of 2900 µM, a kcat [11] of 7.5 s⁻¹ and a Km [12] of 1600 µM. The kcat [12] was 10 s⁻¹, the Km [13] was 280 µM and the kcat [13] was 103 s⁻¹. For the same molecule, the Km [14] was 1800 µM, the kcat [14] was 4.6 s⁻¹ and the kcat/Km [15] was 2600 M⁻¹ s⁻¹. It also gave a kcat/Km [16] of 6300 M⁻¹ s⁻¹, a kcat/Km [17] of 369000 M⁻¹ s⁻¹ and a kcat/Km [18] of 2600 M⁻¹ s⁻¹.
